# Source: PubChem
# CHT PAM – allosteric activators of human choline transporter CHT; Q9GZV3; CHT-expressing cells, membrane potential dye, choline EC20; stronger effect = higher value; LV-AA mutant CHT in HEK293 cells; B-score at 10 µM; 310,000 tested, 0.49% active;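 active = initial fluorescence not abnormally high and integrated response B-score, plate-corrected, over 3 SD above library mean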
# Target sequence (Q9GZV3 whole entry, looked up): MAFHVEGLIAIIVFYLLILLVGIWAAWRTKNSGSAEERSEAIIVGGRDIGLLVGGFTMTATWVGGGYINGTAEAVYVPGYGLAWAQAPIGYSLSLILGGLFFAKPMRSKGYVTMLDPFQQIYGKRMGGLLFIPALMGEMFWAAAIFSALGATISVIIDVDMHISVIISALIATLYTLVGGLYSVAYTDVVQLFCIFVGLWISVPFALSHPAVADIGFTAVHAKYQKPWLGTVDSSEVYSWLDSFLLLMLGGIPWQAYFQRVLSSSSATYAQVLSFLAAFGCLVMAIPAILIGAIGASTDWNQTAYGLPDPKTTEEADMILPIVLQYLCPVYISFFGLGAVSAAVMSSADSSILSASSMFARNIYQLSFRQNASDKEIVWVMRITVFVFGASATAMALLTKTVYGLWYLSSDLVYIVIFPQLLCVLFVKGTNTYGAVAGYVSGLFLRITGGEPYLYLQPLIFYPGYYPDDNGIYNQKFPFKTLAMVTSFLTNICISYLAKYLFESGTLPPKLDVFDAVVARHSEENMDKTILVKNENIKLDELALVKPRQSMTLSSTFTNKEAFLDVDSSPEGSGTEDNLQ
# T cruzi repl – T. cruzi replication inhibition | T. cruzi beta-gal in NIH3T3, luminescence, 90 h | inhibition, % (test concentration not listed) | 300,000 tested, 1.4% active | AID 1885;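 active = mean inhibition across valid replicates above about 55%, limit read from the data; inconclusive = mean below that limit but half or more replicates reach it; inactive = mean below it, under half of replicates reach it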;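 also: signal also drops with host cell toxicity which is not excluded here; 0% = plate median of DMSO wells and 100% = zero luminescence signal; higher percent means less beta-gal luminescence so fewer parasites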
#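 System – NIH/3T3 host cells with β-galactosidase reporter T. cruzi · Doses – single 50 nL compound addition per well in DMSO · Reagent – 5000 T. cruzi trypomastigotes/well · Medium – Low-serum DMEM with 2% FBS · Timing – ≥90 h infection period, 3 h prior cell attachment · Evaluation – parasite load inhibition, % · Technique – GalScreen luminescence, 60 min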
# PolyA inhibitor – inhibitors of polyadenylation in S. cerevisiae; S. cerevisiae SKY197-pL101 polyadenylation reporter, beta-gal luminescence; efflux-impaired pdr1/pdr3 knockout yeast; score 100 = 6 SD above DMSO; activity score, % at 12 µM; 300,000 tested, 0.02% active;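 active = lowest replicate activity score at least 50, where 100 means six control SD above control mean; inconclusive = lowest score under 50 but half or more replicates reach 50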;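 also: yeast exposed to compound for 9 h at 30 °C; higher score means more reporter readthrough which indicates perturbed polyadenylation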
# CHT block – inhibitors of human choline transporter CHT; CHT-expressing cells, membrane potential dye, choline response; stronger effect = lower value; Q9GZV3; 310,000 tested, 0.86% active; B-score at 10 µM;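 active = B-score over 3 SD under the library average, and starting fluorescence ratio not unusually high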;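 also: choline stimulus applied at its EC90 after an EC20 pre-addition; B-score computed on integrated fluorescence ratio after choline addition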
# Active calls of the source: *; i = inactive; ? = inconclusive; nt = no result shown; ! = repeats disagree. Hits are enriched below; roughly 2.6% of the tested compounds scored in any of these assays.
SMILES,CHT PAM,T cruzi repl,PolyA inhibitor,CHT block
O=[N+]([O-])c1ccc(N=Nc2c(O)[nH]c3ccc(F)cc23)cc1,i,4.7,-20.6,i
Cc1ccc(C)c(N(CC(=O)NC2CCCC2)C(=O)c2cc3cc4cccc(C)c4nc3s2)c1,i,-6.9,-1.1,i
Cc1noc2ncnc(N3CCCC3)c12,i,3.1,1.5,i
COC(=O)N/N=C/c1ccc(-c2cc(Cl)cc(Cl)c2)o1,i,25.1,-10.4,i
COc1ccc(C(=O)NC2CCCCCC2)cc1OC1CCN(C(C)=O)CC1,i,1.5,7.1,i
COC(=O)C1=C(C)N(Cc2ccccc2)C(=O)N[C@H]1c1ccccc1,i,14.4,-0.1,i
COC(=O)[C@H]1[C@H]2C[C@@H]3c4[nH]c5cc(OC)ccc5c4CCN3C[C@H]2C[C@@H](OC(=O)c2ccc(N)cc2)[C@@H]1OC,i,57.9*,13.9,i
CN(C)c1nc(N)ncc1-c1ccc(Oc2ccccc2)cc1,i,70.4*,-21.2,i
Nc1ccc(Cl)c(S(=O)(=O)Nc2cccc(Cl)c2)c1,i,2.0,-1.1,-8.9*
COc1ccc(NC(=O)CN(C)C(=O)Cc2ccc3c(c2)CCC3)cc1,i,-5.6,5.6,i
Cc1ccc(NC(=O)C(=Cc2ccc(C(=O)O)cc2)C(=O)Nc2ccc(C)cc2C)c(C)c1,i,-0.4,-10.6,i
Cc1ccccc1NC(=S)N(Cc1cccnc1)Cc1ccccc1Cl,i,76.0*,14.0,i
Cc1ccccc1C(=O)N1CCC(C(=O)Nc2cc(C(F)(F)F)ccc2N2CCCC2)CC1,i,2.0,-15.5,i
CC(C)(O)C#Cc1ccc(CN2CCCC(CO)(Cc3cccc(Cl)c3)C2)cc1 (stereo not given),i,57.6*,10.4,i
Cc1ccc(NC(=O)CN(c2ccc(Cl)cc2)S(=O)(=O)c2cc([N+](=O)[O-])ccc2Cl)c(C)c1,i,58.8*,-11.3,i
CC(C)C1C(c2ccccc2)N(C)C(c2ccccc2)CC1(O)c1ccccc1 (stereo not given),i,58.0*,-27.5,i
Cc1cc(C)c(NS(=O)(=O)c2cccc3cccnc23)c(C)c1,i,-0.8,-4.0,i
CCOC(CCNC(=O)c1cc(-c2cccs2)nc2ccccc12)OCC,i,1.4,-22.3,i
CCOC(=O)c1nc(S(C)(=O)=O)ncc1N1CCOCC1,i,-18.1,-6.2,i
CN1CCC(N(C)S(=O)(=O)c2ccc(NC(=O)COc3ccc(F)cc3)cc2)CC1,i,57.6*,-7.0,i
Cc1ccc(-n2nc(C)c3c(C)c(CCC(=O)Nc4ccc(CN5CCCC5)cc4)c(C)nc32)cc1,i,71.7*,-8.1,i
Cc1cc(NC(=O)NC(=O)c2ccccc2)no1,i,-18.8,12.1,i
COc1ccc(C(=O)c2ccc(N3CCN(C(=O)c4ccc(F)cc4)CC3)c(F)c2)cc1Br,i,61.3*,17.8,i
Cc1ccc(-n2nc3c(N4CCC(C(=O)NCCc5ccccc5C)CC4)nnc(C)c3c2C)cc1,i,55.3*,37.0,i
Cc1cccn2c(=O)c3cc(C(=O)NC4CCCCC4)c(=N)n(Cc4ccccc4)c3nc12,i,58.2*,6.9,i
SMILES,CHT PAM,T cruzi repl,PolyA inhibitor,CHT block
CCOc1ccccc1N1CC(C(=O)Nc2cc(S(C)(=O)=O)ccc2Cl)CC1=O (stereo not given),i,1.1,-18.1,i
CCCCN(CC)S(=O)(=O)c1ccc(C(=O)Nc2nnc(-c3cccs3)o2)cc1,i,63.4*,-5.9,i
O=c1c2cc(NC(=S)NCCCN3CCC(Cc4ccccc4)CC3)ccc2nc2n1CCCCC2,i,57.2*,19.7,i
CN1CCN(c2ccccc2NC(=O)c2ccc(-c3ccc(Cl)cc3Cl)o2)CC1,i,55.3*,-18.7,i
COc1cccc(-c2noc(-c3ccc(Cl)nc3)n2)c1,i,-5.5,5.3,i
CCOC(=O)C1=C(C)n2c(s/c(=C/c3cccc([N+](=O)[O-])c3)c2=O)=NC1c1ccc(O)c(OC)c1 (stereo not given),i,69.9*,22.9,i
CC(C)(C)OC(=O)NCCCC[C@@H](C(=O)NCCCCCCCCCCC(=O)N1CCN(C(=O)OC(C)(C)C)CC1)n1cc(CCO)nn1,i,25.5,9.9,i
Cc1cc(Cl)c(OCCOCCN2CCCC(C)C2)c(Br)c1 (stereo not given),i,72.7*,-16.5,i
Cc1ccc2cc(CN(CCc3ccccc3)C(=S)NCCCN(C)C)c(=O)[nH]c2c1,i,31.4,-2.5,i
CC(C)c1ccc(NC(=O)c2cc3c(=O)n(C)c4ccccc4c3n2C)cc1,i,60.3*,0.5,i
COc1ccc(-c2nc3ccc(C)cn3c2NCc2ccccc2)cc1SC1CCCCC1,i,62.6*,7.2,i
Cn1cc(S(=O)(=O)Nc2ccc3c(c2)OCCO3)cn1,i,14.8,-2.9,i
O=c1[nH]c(-c2ccccn2)nc2ccccc12,i,-13.5,-3.3,i
CC1OC(OC2C(OC3C(O[C@H]4CC[C@]5(C)C6C=C[C@]78OC[C@@]9(CC[C@@H](C)[C@H](C)C97)[C@H](O)C[C@@]8(C)[C@]6(C)CC[C@H]5C4(C)C)OC(C)C(O)C3O)OC(CO)C(O)C2O)C(O)C(O)C1O (stereo not given in full),nt,34.8,-20.3,nt
Cc1cc(C(C)(C)C)cc(C)c1Cn1c2[n+](c3ccc(C(F)(F)F)cc31)CCCCC2,i,58.8*,6.2,i
O=C(N/N=C/c1ccc(O)cc1)Nc1cccc2nsnc12,i,62.1*,-0.3,i
O=C(/C=C/c1ccco1)Nc1nc(-c2ccccn2)cs1,i,59.6*,-1.1,i
CCn1nc(C)c(CN2CCCC(CO)(Cc3ccccc3)C2)c1C (stereo not given),i,11.0,10.1,i
COc1cc(CNCc2ccncc2)cc(Br)c1OCc1ccccc1F,i,55.1*,-10.6,i
Cc1ccc2cc3cc(C(=O)N(CC(=O)NC4CCCC4)c4cccc(C)c4C)sc3nc2c1,i,58.1*,-4.6,i
COc1ccc(-c2cn(-c3ccccc3)c3[n+]2CCS3)cc1,i,58.1*!,9.8,i
CN1CCN(c2ccc(S(=O)(=O)N3CCCCC3)cc2NC(=O)COc2cccc(Cl)c2)CC1,i,66.1*,11.7,i
Cc1noc2ncnc(Sc3ccc(Br)cc3)c12,i,62.1*,-34.7,i
CCC1C(c2ccccc2)N(C)C(c2ccccc2)CC1(O)c1ccccc1 (stereo not given),i,59.5*,-3.1,i
COCCNC(=O)c1cccc(OC2CCN(C(C)COc3ccccc3)CC2)c1 (stereo not given),i,49.6,6.7,i
CN1CCN(c2ccc(S(=O)(=O)N3CCCCC3)cc2NC(=O)COc2ccc(F)cc2)CC1,i,64.4*,-1.7,i
CCCCN(CC)CCCNC(=O)C1CCN(c2ncnc3c2sc2cccc(F)c23)CC1,i,70.5*,2.3,i
COc1ccc(CN(C(=O)c2nsc(Cl)c2Cl)C(C(=O)NC2CCCCC2)c2ccc(OC)cc2)cc1 (stereo not given),i,22.7,27.2,i
COc1ccc2c(C)cc(SCC(=O)c3ccc4c(c3)OCO4)nc2c1,i,58.6*,-14.1,i
Cc1ccc(C(=O)N2CCN(c3ccc(F)cc3)CC2)cc1S(=O)(=O)N1CCCCC1,i,7.7,8.7,i
